Source: article PMC8645912 (ESMO Open, 2021)
“And” between values parts separate entries of the source, which are not always exact repeats. Equal entries are not always repeated. Where two headings read alike, the source gives them in different places. One block for each compound: values may come before it.

Legend:
[1] = test system: metastatic renal cell carcinoma; conditions: mRCC; cited from earlier work
[2] = cited from earlier work
[3] = cited from earlier work; remark: listed apart in the source
[4] = Cabozantinib plasma PK monitoring; type: in vivo, human
[5] = PK/PD relation for efficacy: cabozantinib PK at progressive disease; type: in vivo, human; conditions: human, plasma, oral
[6] = test system: metastatic renal cell carcinoma; test: as above; type: in vivo, human
[7] = Adverse events in the study cohort; type: in vivo, human
In short: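 Clinical examination and blood tests every 4-6 weeks. Adverse events graded by CTCAE v5.0. Relevant toxicity defined as grade 3-4, or grade 2 requiring dose reduction or discontinuation. Each patient counted once for toxicity.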

[8] = test system: metastatic renal cell carcinoma; conditions: CheckMate 9ER PK/PD study, Cavg up to day 1 of cycle 7; cited from earlier work
[9] = test system: metastatic renal cell carcinoma; conditions: CABOSUN trial, cited from earlier work
[10] = cited from earlier work; remark: listed apart in the source
[11] = type: in vivo, human; conditions: for AUC: human, plasma, oral
[12] = test system: metastatic renal cell carcinoma; conditions: METEOR trial; cited from earlier work
[13] = SD/PR patients (disease control)
[14] = patients with progressive disease (PD)
[15] = most frequent G3 toxicities, of the 30 patients
[16] = of the 30 patients with relevant toxicity
[17] = patients with relevant toxicity
[18] = patients without relevant toxicity

SMILES: CNC(=O)c1ccccc1Sc1ccc2c(/C=C/c3ccccn3)n[nH]c2c1 [Axitinib]
AUC at 4 weeks from treatment start associated with better OS and PFS [1]: > 300 ng·h/mL and 154 to 620 ng·h/mL
Css,trough associated with longer OS [1]: • >5 ng/ml associated with longer OS
Css,trough associated with ≥G2 asthenia [1]: > 7.1 ng/mL

SMILES: Cc1ccc(Nc2nccc(N(C)c3ccc4c(C)n(C)nc4c3)n2)cc1S(N)(=O)=O [Pazopanib]
Css,trough associated with PD [1]: < 15 µg/mL
Css,trough associated with PR/SD [1]: ≥ 15 µg/mL
Css,trough associated with longer PFS and greater tumor shrinkage [1]: ≥ 20.5 µg/mL

SMILES: CCN(CC)CCNC(=O)c1c(C)[nH]c(/C=C2\C(=O)Nc3ccc(F)cc32)c1C [Sunitinib]
AUCss and efficacy [1]: • Lower in PD patients compared with AUCss at treatment start.
AUCss associated with higher grade 3-4 toxicity [1]: • >2150 ng/ml/h higher grade 3-4 toxicity
Css,trough associated with longer PFS and TTF [1]: < 100 ng/mL
Css,trough associated with worse outcomes [1]: > 100 ng/mL

Mean Ctrough at 40 mg daily (SD) ([4]; 40 mg daily): 565 (283) ng/ml
Median Ctrough at 40 mg daily (IQR) ([4]; 40 mg daily): 477 (366-649) ng/ml
Mean Ctrough at 60 mg daily (SD) ([4]; 60 mg daily): 667 (375) ng/ml
Median Ctrough at 60 mg daily (IQR) ([4]; 60 mg daily): 564 (402-777) ng/ml
AUC ([4]; human, plasma, oral, Mean AUC (SD), whole population, from population PK model): 20900 ng·h/mL
Median measured cabozantinib plasma concentration ([4]; median daily dose 40 mg, median time 38 weeks): 500 ng/mL
Median Ctrough (IQR) ([4]; whole population): 500.2 (365.5-742.5) ng/ml
Mean Cmeas (measured blood concentration) ([4]; whole population, 76 mRCC patients, steady state, at least 8 h from last dose): 598.3 ng/mL
Mean Ctrough (SD) ([4]; whole population, Ctrough estimated from Cmeas by formula): 597.7 ng/ml and 597.7 (363.9) ng/ml
Mean Cl/F (SD) ([4]; whole population, from population PK model): 2.5 L/h
AUC ([5]; Mean AUC (SD), SD/PR patients (disease control)): 24600 ng·h/mL
AUC ([5]; Mean AUC (SD), patients with progressive disease (PD)): 17700 ng·h/mL
AUC ([5]; Median AUC (IQR), SD/PR patients (disease control)): 20000 ng·h/mL
AUC ([5]; Median AUC (IQR), patients with progressive disease (PD)): 16000 ng·h/mL
Mean Cl/F (SD) [6, 13]: 2.01 L/h
Mean Ctrough (SD) [6, 13]: 788.5 ng/mL
Median Cl/F (IQR) [6, 13]: 2.9 L/h
Mean Cl/F (SD) [6, 14]: 2.86 L/h
Mean Ctrough (SD) [6, 14]: 465.6 ng/mL
Median Cl/F (IQR) [6, 14]: 2 L/h
Median Ctrough (IQR) [6, 14]: 406 ng/mL
SMILES: COc1cc2nccc(Oc3ccc(NC(=O)C4(C(=O)Nc5ccc(F)cc5)CC4)cc3)c2cc1OC [cabozantinib]
Effect of PPI administration on cabozantinib efficacy and clinical PK [2]: no relevant effect
Individual predicted average cabozantinib concentration at steady state ([3]; 20 mg daily): 375 ng/mL
Individual predicted average cabozantinib concentration at steady state ([3]; 40 mg daily): 750 ng/mL
Individual predicted average cabozantinib concentration at steady state ([3]; 60 mg daily): 1125 ng/mL
Cl/F, patients with a lower Cl/F ([3]; after oral administration): 1.3 L/h
Cl/F, patients with a standard Cl/F ([3]; after oral administration): 2.3 L/h
Number of PR observed ([6]; RECIST 1.1): 7 patients
Ctrough threshold to detect disease progression (drug efficacy threshold) ([6]; ROC curve): 536.8 ng/mL
Proposed target Ctrough for efficacy in TDM ([6]; mRCC, real-life TDM): > 530 ng/mL
Number of patients with progressive disease ([6]; of 76 patients, RECIST 1.1, at data cut-off): 35 patients and 34 patients
Patients with PR observed ([6]; of patients, RECIST 1.1): 9.2%
G3 cutaneous rash [7, 15]: 16.7%
G3 hand-foot syndrome (HFS) [7, 15]: 26.7%
G3 hypertension [7, 15]: 50%
G3 vomiting [7, 15]: 10%
Number of patients who experienced a relevant toxicity ([7]; of 76 patients, at data cut-off): 30 patients
Patients with G2 event requiring a dose reduction (DR) [7, 16]: 20%
Patients with G2 event requiring a drug discontinuation (DD) [7, 16]: 26.7%
Patients with at least one G2 event requiring a DD or a DR [7, 16]: 46.7%
Patients with at least one G3 toxicity [7, 16]: 53.3%
G4 toxicity ([7]; study cohort): No patient
Effect of average cabozantinib concentration (Cavg) on PFS [8]: no effect
PFS and ORR versus first-line standard sunitinib ([9]; first-line mRCC): superior to first-line standard sunitinib
Dose reduction (DR) rate [9]: 46%
Drug discontinuation (DD) rate [9]: 16%
Grade 3-4 adverse event rate [9]: 67%
Biopharmaceutics Classification System class [10]: Class II
Cellular permeability in vivo [10]: high
Ctrough threshold to detect relevant toxicity ([11]; ROC curve): 617.7 ng/mL
AUC ([11]; Mean AUC (SD), patients with relevant toxicity): 28600 ng·h/mL
AUC ([11]; Mean AUC (SD), patients without relevant toxicity): 19800 ng·h/mL
AUC ([11]; Median AUC (IQR), patients with relevant toxicity): 21000 ng·h/mL
AUC ([11]; Median AUC (IQR), patients without relevant toxicity): 16000 ng·h/mL
Cmeas [11, 17]: 732 ng/mL
Median Ctrough (IQR) [11, 17]: 693 ng/mL
Mean Ctrough (SD) ([11]; patients with relevant toxicity (G3-4, or G2 requiring DR or DD)): 950.2 ng/mL
Cmeas [11, 18]: 531 ng/mL
Mean Ctrough (SD) [11, 18]: 574.1 ng/mL
Median Ctrough (IQR) [11, 18]: 521 ng/mL
Dose reduction (DR) rate [12]: 60%
Drug discontinuation (DD) rate [12]: 9%
Grade 3-4 adverse event rate [12]: 74%
PFS, ORR and OS versus everolimus [12]: superiority over everolimus
